According to ChEMBL document CHEMBL1153946, “Oxadiazole-diarylpyrazole 4-carboxamides as cannabinoid CB1 receptor ligands” (Bioorg Med Chem Lett, 2009):

Columns and labels:
[1] = target: Cannabinoid receptor 1 (Rattus norvegicus, UniProt P20272); experiment: Displacement of [3H]CP-55940 from cannabinoid CB1 receptor in Sprague-Dawley rat cerebellar membrane by liquid scintillation spectrometry; design: species or system Cerebellum
In short: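 Membranes from cerebella of male Sprague-Dawley rats (200–300 g), homogenized in TME (50 mM Tris-HCl, 1 mM EDTA, 3 mM MgCl₂, pH 7.4), spun 48,000g 30 min at 4 °C, resuspended, stored at −70 °C. Incubated 1 h at 30 °C with radioligand in TME plus 0.5% fatty-acid-free BSA. Filtered on PEI-soaked GF/B and washed; IC50 by nonlinear regression.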

[2] = target: Cannabinoid receptor 2 (Homo sapiens, UniProt P34972); experiment: Displacement of [3H]WIN-55212-2 from human recombinant cannabinoid CB2 receptor expressed in CHOK1 cells by liquid scintillation spectrometry; format: cell-based, CHO-K1
In short: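 CHO K-1 cells transfected with human CB2; membranes prepared as for brain tissue. Competition with 3 nM [3H]WIN55,212-2 in TME buffer (pH 7.4) with 0.5% fatty-acid-free BSA, 1 h at 30 °C. Filtered on 0.1% PEI-soaked GF/B, washed five times with ice-cold buffer plus 0.1% BSA, and counted by scintillation. IC50 by nonlinear regression.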

[3] = test system: CHO-K1; experiment: Selectivity ratio of IC50 for human recombinant cannabinoid CB2 receptor expressed in CHOK1 cells to IC50 for cannabinoid CB1 receptor in Sprague-Dawley rat cerebellar membrane

Chain of Cannabinoid receptor 1 (P20272 whole entry): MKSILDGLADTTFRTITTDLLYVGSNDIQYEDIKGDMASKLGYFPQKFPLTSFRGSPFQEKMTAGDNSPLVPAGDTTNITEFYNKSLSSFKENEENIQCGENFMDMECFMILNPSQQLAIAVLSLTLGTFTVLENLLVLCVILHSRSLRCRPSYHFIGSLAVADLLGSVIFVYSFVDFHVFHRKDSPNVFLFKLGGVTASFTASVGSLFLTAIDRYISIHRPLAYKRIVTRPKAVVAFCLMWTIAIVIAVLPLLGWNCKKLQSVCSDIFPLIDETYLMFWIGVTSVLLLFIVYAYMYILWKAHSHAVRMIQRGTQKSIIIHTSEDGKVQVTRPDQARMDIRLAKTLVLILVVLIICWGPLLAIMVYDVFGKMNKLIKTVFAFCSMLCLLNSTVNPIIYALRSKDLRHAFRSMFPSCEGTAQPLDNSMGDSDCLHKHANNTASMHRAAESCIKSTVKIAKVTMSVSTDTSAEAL
Chain of Cannabinoid receptor 2 (P34972 whole entry): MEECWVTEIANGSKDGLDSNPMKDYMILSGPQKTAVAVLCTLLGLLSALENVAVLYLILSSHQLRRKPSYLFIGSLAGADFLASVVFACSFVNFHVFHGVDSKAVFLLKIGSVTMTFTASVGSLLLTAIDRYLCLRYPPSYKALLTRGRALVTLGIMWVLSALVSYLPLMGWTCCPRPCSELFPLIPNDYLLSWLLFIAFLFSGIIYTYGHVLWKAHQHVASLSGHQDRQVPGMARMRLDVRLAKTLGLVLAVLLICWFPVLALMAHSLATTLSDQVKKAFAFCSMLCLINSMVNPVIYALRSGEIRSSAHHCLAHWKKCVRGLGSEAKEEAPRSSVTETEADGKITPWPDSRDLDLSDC

Row | Compound | IC50 [1] [nM] | IC50 [2] [nM] | Ratio IC50 [3]
1 | CC(C)(C)c1nnc(-c2nn(-c3ccc(Cl)cc3Cl)c(-c3ccc(Cl)cc3)c2C(=O)NN2CCCCC2)o1 | 17.2 | – | –
2 | CCN(CC)C(=O)c1c(-c2nnc(C(C)(C)C)o2)nn(-c2ccc(Cl)cc2Cl)c1-c1ccc(Cl)cc1 | 62.1 | – | –
3 | CC(C)(C)c1nnc(-c2nn(-c3ccc(Cl)cc3Cl)c(-c3ccc(Br)cc3)c2C(=O)Nc2ccccn2)o1 | 1.46 | 374 | 256
4 | CC(C)(C)c1nnc(-c2nn(-c3ccc(Cl)cc3Cl)c(-c3ccc(Cl)cc3)c2C(=O)Nc2ccccn2)o1 | 1.47 | 636 | 433
5 | CC(C)(C)c1nnc(-c2nn(-c3ccc(Cl)cc3Cl)c(-c3ccc(Br)cc3)c2C(=O)Nc2ccccc2)o1 | 1.35 | 386 | 286
6 | CCN(C)C(=O)c1c(-c2nnc(C(C)(C)C)o2)nn(-c2ccc(Cl)cc2Cl)c1-c1ccc(Cl)cc1 | 11.5 | – | –
7 | CN(C)C(=O)c1c(-c2nnc(C(C)(C)C)o2)nn(-c2ccc(Cl)cc2Cl)c1-c1ccc(Cl)cc1 | 13.4 | – | –
8 | CC(=O)CNC(=O)c1c(-c2nnc(C(C)(C)C)o2)nn(-c2ccc(Cl)cc2Cl)c1-c1ccc(Cl)cc1 | 3.51 | – | –
9 | O=C(Nc1ccccc1)c1c(-c2nnc(C3(c4ccc(Cl)cc4)CC3)o2)nn(-c2ccc(Cl)cc2Cl)c1-c1ccc(Br)cc1 | 1.96 | > 10000 | > 5100
10 | CC(C)(C)c1nnc(-c2nn(-c3ccc(Cl)cc3Cl)c(-c3ccc(Cl)cc3)c2C(=O)N2CCCC2)o1 | 93.4 | – | –
11 | CCCCNC(=O)c1c(-c2nnc(C(C)(C)C)o2)nn(-c2ccc(Cl)cc2Cl)c1-c1ccc(Cl)cc1 | 17.8 | – | –
12 | CC(C)(C)c1nnc(-c2nn(-c3ccc(Cl)cc3Cl)c(-c3ccc(Cl)cc3)c2C(=O)Nc2ccccc2)o1 | 1.66 | 738 | 445

Further lines, with some results ahead:

Row | IC50 [1] [nM] | IC50 [2] [nM] | Compound | Ratio IC50 [3]
13 | 3.27 | – | CC(C)(C)c1nnc(-c2nn(-c3ccc(Cl)cc3Cl)c(-c3ccc(Cl)cc3)c2C(=O)NC2CC2)o1 | –
14 | 12.7 | – | CCNC(=O)c1c(-c2nnc(C(C)(C)C)o2)nn(-c2ccc(Cl)cc2Cl)c1-c1ccc(Cl)cc1 | –
15 | 18.3 | – | CNC(=O)c1c(-c2nnc(C(C)(C)C)o2)nn(-c2ccc(Cl)cc2Cl)c1-c1ccc(Cl)cc1 | –
16 | 23.8 | – | CC(C)(C)c1nnc(-c2nn(-c3ccc(Cl)cc3Cl)c(-c3ccc(Cl)cc3)c2C(N)=O)o1 | –
17 | 5.72 | – | CCCNC(=O)c1c(-c2nnc(C(C)(C)C)o2)nn(-c2ccc(Cl)cc2Cl)c1-c1ccc(Cl)cc1 | –
18 | 9.31 | – | CC(C)NC(=O)c1c(-c2nnc(C(C)(C)C)o2)nn(-c2ccc(Cl)cc2Cl)c1-c1ccc(Cl)cc1 | –
19 | 7.25 | – | CC(C)(C)c1nnc(-c2nn(-c3ccc(Cl)cc3Cl)c(-c3ccc(Cl)cc3)c2C(=O)NC2CCCC2)o1 | –
